In ChEMBL document CHEMBL1166005, “Discovery of tetrahydro-beta-carbolines as inhibitors of the mitotic kinesin KSP” (Bioorg Med Chem, 2010):

Experiments:
[1] = tested on: A549; test: Antiproliferative activity against human A549 cells after 48 hrs by SRB assay; conditions: A549, 48 h
[2] = target: T1, Kinesin-like protein KIF11 (Homo sapiens, UniProt P52732); test: Inhibition of human Eg5 expressed in Escherichia coli assessed as microtubule-activated ATPase activity by spectrophotometry
T1 sequence (P52732 whole entry): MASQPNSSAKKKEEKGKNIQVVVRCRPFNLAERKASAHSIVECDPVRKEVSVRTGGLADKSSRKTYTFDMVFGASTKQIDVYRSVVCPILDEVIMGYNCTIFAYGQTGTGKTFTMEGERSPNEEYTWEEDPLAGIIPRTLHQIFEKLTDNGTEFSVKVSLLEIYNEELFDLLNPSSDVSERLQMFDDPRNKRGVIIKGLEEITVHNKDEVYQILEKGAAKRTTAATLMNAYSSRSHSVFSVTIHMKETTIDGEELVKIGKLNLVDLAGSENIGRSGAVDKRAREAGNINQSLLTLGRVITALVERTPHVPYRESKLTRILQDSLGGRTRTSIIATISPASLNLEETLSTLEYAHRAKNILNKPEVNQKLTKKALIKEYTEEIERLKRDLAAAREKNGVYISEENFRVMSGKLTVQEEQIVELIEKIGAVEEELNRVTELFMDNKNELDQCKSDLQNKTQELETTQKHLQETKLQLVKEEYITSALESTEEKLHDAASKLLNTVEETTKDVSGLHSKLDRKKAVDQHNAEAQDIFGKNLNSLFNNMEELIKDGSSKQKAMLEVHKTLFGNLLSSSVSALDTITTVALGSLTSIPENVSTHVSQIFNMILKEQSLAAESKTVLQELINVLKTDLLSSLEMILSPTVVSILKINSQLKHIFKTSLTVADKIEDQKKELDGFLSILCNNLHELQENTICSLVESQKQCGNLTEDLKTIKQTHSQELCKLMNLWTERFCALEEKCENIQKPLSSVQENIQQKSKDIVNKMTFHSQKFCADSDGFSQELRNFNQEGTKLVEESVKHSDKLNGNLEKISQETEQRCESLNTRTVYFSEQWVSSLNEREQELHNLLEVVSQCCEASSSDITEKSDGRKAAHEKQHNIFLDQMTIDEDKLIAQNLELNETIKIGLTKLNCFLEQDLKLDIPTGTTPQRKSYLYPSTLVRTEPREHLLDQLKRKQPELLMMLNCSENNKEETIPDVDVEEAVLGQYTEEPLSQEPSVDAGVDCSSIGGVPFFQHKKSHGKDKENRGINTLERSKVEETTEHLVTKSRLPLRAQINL
Outline: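 Eg5 residues 2-386 expressed from pET28a in E. coli (0.5 mM IPTG, 20 h at 20 °C), purified on SP-Sepharose then Mono-Q, and dialyzed into PIPES pH 7.5 ATPase buffer. Assay contained 20 mM PIPES pH 7.5, 5.0 mM MgCl2, 1 mM EGTA, paclitaxel-stabilized MTs, ATP and 2% DMSO. Started with ATP, 37 °C for 30 min; Pi detected by malachite green with citrate stop, A610. No-enzyme and no-MT backgrounds subtracted; means of ≥3 experiments.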

[3] = tested on: PC-3; test: Antiproliferative activity against human PC3 cells after 48 hrs by SRB assay; conditions: PC-3, 48 h
[4] = tested on: HT-29; test: Antiproliferative activity against human HT-29 cells after 48 hrs by SRB assay; conditions: HT-29, 48 h
[5] = tested on: AGS; test: Antiproliferative activity against human AGS cells after 48 hrs by SRB assay
[6] = tested on: HepG2; test: Antiproliferative activity against human HepG2 cells after 48 hrs by SRB assay; conditions: HepG2, 48 h

| Compound | IC50 [1] [µM] | IC50 [2] [µM] | IC50 [3] [µM] | IC50 [4] [µM] | IC50 [5] [µM] | IC50 [6] [µM] |
| --- | --- | --- | --- | --- | --- | --- |
| CC(N)C(=O)N1CCc2c([nH]c3ccc(Cl)cc23)C1c1cccc(O)c1 (stereo not given) | 5.65 | 0.483 |  |  |  |  |
| Cc1ccc2[nH]c3c(c2c1)CCN(CCN)C3c1cccc(O)c1 (racemic) | 7.79 | 0.237 |  |  |  |  |
| NCCC(=O)N1CCc2c([nH]c3c(Cl)cccc23)C1c1cccc(O)c1 (racemic) | 0.94 | 0.04 | 1.28 | 5.75 | 1.31 | 7.47 |
| NCCNC(=O)C1Cc2c([nH]c3ccccc23)C(c2cccc(O)c2)N1 (racemic) | > 10 | 0.065 |  |  |  |  |
| Cc1ccc2[nH]c3c(c2c1)CCN(C(=O)c1ccc(N)cc1)C3c1cccc(O)c1 (racemic) | 7.93 | 0.05 | > 10 | 7.47 | 8.86 | > 10 |
| Cc1ccc2[nH]c3c(c2c1)CCN(CCCN)C3c1cccc(O)c1 (racemic) | 6.86 | 0.083 |  |  |  |  |
| Cc1ccc2[nH]c3c(c2c1)CCN(CCCCN)C3c1cccc(O)c1 (racemic) | 9.19 | 0.454 |  |  |  |  |
| NCCCN1CCc2c([nH]c3ccc(Cl)cc23)C1c1cccc(O)c1 (racemic) | 6.73 | 0.204 |  |  |  |  |
| NCCN1CCc2c([nH]c3ccc(Cl)cc23)C1c1cccc(O)c1 (racemic) | 8.7 | 0.007 |  |  |  |  |
| CCCC(=O)N1CCc2c([nH]c3ccc(Cl)cc23)C1c1c[nH]c2ccccc12 (racemic) | 9.11 | 0.163 | 7.29 | 5.86 | 7.06 | 7.64 |
| Cc1ccc2[nH]c3c(c2c1)CCN(C)C3c1cccc(O)c1 (racemic) | 8.73 | 0.462 |  |  |  |  |
| Cc1ccc2[nH]c3c(c2c1)CCN(Cc1ccccc1)C3c1cccc(O)c1 (racemic) | 6.86 | 12.4 |  |  |  |  |
| CCCC(=O)N1CCc2c([nH]c3ccc(C)cc23)C1c1c[nH]c2ccccc12 (racemic) | > 10 | < 0.001 |  |  |  |  |
| CN1CCc2c([nH]c3ccc(Cl)cc23)C1c1cccc(O)c1 (racemic) | 1.38 | 0.664 | > 10 | 7.4 | 0.75 | > 10 |
| CCCN1CCc2c([nH]c3ccc(Cl)cc23)C1c1cccc(O)c1 (racemic) | 1.55 | 0.169 |  |  |  |  |
| Oc1cccc(C2c3[nH]c4ccc(Cl)cc4c3CCN2Cc2ccccc2)c1 (racemic) | 5.7 | 0.71 |  |  |  |  |

| Compound | IC50 [1] [µM] | IC50 [2] [µM] | IC50 [3] [µM] | IC50 [4] [µM] | IC50 [5] [µM] | IC50 [6] [µM] |
| --- | --- | --- | --- | --- | --- | --- |
| CCOC(=O)C1Cc2c([nH]c3ccccc23)C(c2cccc(O)c2)N1C(C)=O (racemic) | > 10 | 0.724 |  |  |  |  |
| CCOC(=O)C1Cc2c([nH]c3ccccc23)C(c2cccc(O)c2)N1C(=O)CC (racemic) | > 10 | 0.075 |  |  |  |  |
| CC(=O)N1CCc2c([nH]c3ccc(C)cc23)C1c1c[nH]c2ccccc12 (racemic) | > 10 | 0.051 |  |  |  |  |
| Nc1ccc(C(=O)N2CCc3c([nH]c4ccc(Cl)cc34)C2c2cccc(O)c2)cc1 (racemic) | 6.66 | 0.076 | 7.3 | 6.3 | 6.07 | 8.52 |
| NCCC(=O)N1CCc2c([nH]c3ccc(Cl)cc23)C1c1c[nH]c2ccccc12 (racemic) | 1.79 | 0.043 | 1.55 | 6.28 | 6.16 | > 10 |
| CCCC(=O)N1C(C(=O)O)Cc2c([nH]c3ccccc23)C1c1cccc(O)c1 (racemic) | > 10 | 3.45 |  |  |  |  |
| Cc1ccc2[nH]c3c(c2c1)CCN(C(=O)C(C)C)C3c1c[nH]c2ccccc12 (racemic) | > 10 | 0.216 |  |  |  |  |
| CCCC(=O)N1C(C(=O)OCC)Cc2c([nH]c3ccccc23)C1c1cccc(O)c1 (racemic) | > 10 | 0.224 |  |  |  |  |
| CCC(=O)N1C(C(=O)O)Cc2c([nH]c3ccccc23)C1c1cccc(O)c1 (racemic) | > 10 | 0.118 |  |  |  |  |
| O=C(NCCO)C1Cc2c([nH]c3ccccc23)C(c2cccc(O)c2)N1 (racemic) | > 10 | 0.29 |  |  |  |  |
| NCCCCN1CCc2c([nH]c3ccc(Cl)cc23)C1c1cccc(O)c1 (racemic) | 9.06 | 0.347 |  |  |  |  |
| CCOC(=O)C1Cc2c([nH]c3ccccc23)C(c2cccc(O)c2)N1C(=O)C(C)C (racemic) | > 10 | 0.38 |  |  |  |  |
| CC(C)Oc1cccc(C2c3[nH]c4ccc(Cl)cc4c3CCN2CCN)c1 (racemic) | 8.7 |  | > 10 | 7.44 | 8.39 | > 10 |
| CC(=O)N1CCc2c([nH]c3ccc(Cl)cc23)C1c1c[nH]c2ccccc12 (racemic) | 9.8 | 0.337 |  |  |  |  |
| CC(C)C(=O)N1CCc2c([nH]c3ccc(Cl)cc23)C1c1c[nH]c2ccccc12 (racemic) | 6.83 | 1.7 |  |  |  |  |
| CCC(c1nc2cc(Cl)ccc2c(=O)n1Cc1ccccc1)N(CCCN(C)C)C(=O)c1ccc(Br)cc1 (stereo not given) [CK0106023] | 7.02 | 0.049 | > 10 | 3.33 | 5.1 | > 10 |
